Source: PubChem (Broad Institute)
Sampled rows, rich in hits. Any-hit rate of the full collection: about 2.9%.
Ecoli rRNA inh: inhibitors of bacterial rRNA selective over humanized ribosomes | E. coli WT GFP vs humanized-ribosome RFP mutants, fluorescence, 24 h; active compounds read low; DMSO median 0, no signal -100 | GFP signal change (wild-type ribosome), % (concentration not given with the values) | 350,000 compounds, 1.6% hits;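 active means significant combined selectivity score with lowered wild-type GFP, culture density cut under 30%, mutant RFP and density less affected; inactive means any of these conditions unmet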
PglD DTNB: PglD (C. jejuni) enzyme inhibition | purified PglD enzyme, DTNB colorimetric CoA detection | inhibition, % at 12.5 µM | 360,000 compounds, 0.098% hits; in the data active means inhibition above about 16%, passing the limit was not always enough
Vif inh: blocks HIV Vif function; HEK293T cells, Vif self-association by quenched fluorescence, imaging, 24 h; inhibition, % at 7.49 µM; 340,000 compounds, 0.35% hits; AID 602346; in the data active means inhibition above about 50%, passing the limit was not always enough
Cneo AK release: causes C. neoformans cell lysis. adenylate kinase release luminescence, 4 h; normalised: neutral wells 0, clomiphene wells 100. lysis activity, % at 15 µM. 360,000 compounds, 0.2% hits. AID 651654;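 active means mean lysis activity across replicates of at least 80%, whatever share of replicates individually reach that level; inactive means mean lysis activity below 80%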
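Material – log-phase Cryptococcus neoformans yeast cells · Input – 5 × 10^6 yeast cells/mL · Medium – fresh YPD growth medium · Doses – single compound concentration per well · Timing – static 4 h at 37 °C with compound, 1 h detection · Detection – adenylate kinase release luminescence · Read-out – signal increase indicating cell lysis · Control set – Clomiphene as positive lysis control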
FGF22 binding: FGF22 (human) thermal shift binding; AID 651658; 340,000 compounds, 1.5% hits; activity (Tm shift, normalised), % at 9.99 µM; recombinant FGF22 thermal shift, SYPRO orange fluorescence; percent of sucrose octasulfate shift, DMSO zero; Q9HCT0;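 active means mean Tm shift, scaled 0 neutral to 100 positive control, at about 1.3% or above, every replicate too, limit read from the data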
Target sequence (Q9HCT0 whole entry, looked up): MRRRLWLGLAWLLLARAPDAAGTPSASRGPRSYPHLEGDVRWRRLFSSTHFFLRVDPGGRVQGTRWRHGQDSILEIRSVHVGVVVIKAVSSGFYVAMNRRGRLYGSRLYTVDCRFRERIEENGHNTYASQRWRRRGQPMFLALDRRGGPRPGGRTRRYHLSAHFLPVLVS
PGC1a acetyl inh: PGC1a acetylation modulation, inhibitor mode; U2OS PGC1a acetylation, AlphaScreen anti-acetyl-lysine; with virally co-expressed GCN5 acetyltransferase; inhibition, % at 15.6 µM; 350,000 compounds, 0.17% hits; AID 651687;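 active means every replicate shows inhibition of at least 40%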;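 further: 0% = neutral control wells and 100% = positive control wells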
* = called active by the depositor.

`CCn1c(CNC(=O)c2ccccc2F)cc2ccccc21` gave Ecoli rRNA inh 3.7, PglD DTNB -4.2, Vif inh -11.4, Cneo AK release 4.9, FGF22 binding -0.2 and PGC1a acetyl inh -5.2.
`O=C(c1cccc(F)c1)N1CCC2(CC1)NCCc1[nH]cnc12` gave Ecoli rRNA inh 12.2, PglD DTNB -0.4, Vif inh 3.7, Cneo AK release -0.8, FGF22 binding -0.1 and PGC1a acetyl inh 9.0.
Cc1nc(-c2ccccn2)nc(SCC(=O)c2ccccc2)c1Cl was read as Ecoli rRNA inh -22.6*, PglD DTNB -3.7, Vif inh 2.2, Cneo AK release 6.9, FGF22 binding -0.1 and PGC1a acetyl inh -0.8.
`Cc1ccccc1OCC(=O)Nc1nc2ccccc2[nH]1` gave Ecoli rRNA inh 10.4, Vif inh 2.1 and FGF22 binding 43.0*.
For CCCN1C(=O)S/C(=C\c2ccc(N3CCOCC3)o2)C1=O the results were Ecoli rRNA inh 26.5, Vif inh 5.8, FGF22 binding 43.2* and PGC1a acetyl inh -5.6.
For COc1ccc(N2CCN(c3ccc(N4C(=O)COCC4=O)cc3[N+](=O)[O-])CC2)cc1 the results were PglD DTNB 10.0, Vif inh -4.3, Cneo AK release 0.0 and PGC1a acetyl inh 8.5.
`C[C@H](CO)N1C[C@H](C)[C@@H](CN(C)S(C)(=O)=O)Oc2ncc(C#CC3CCCC3)cc2C1=O` gave Ecoli rRNA inh 0.7, PglD DTNB 10.8, Cneo AK release -0.6, FGF22 binding 0.1 and PGC1a acetyl inh 4.4.
Screening CCc1cccc(N=c2c([N+](=O)[O-])nn(-c3ccc4c(c3)OCCO4)n2O)c1 returned Ecoli rRNA inh -2.4, Vif inh -20.6 and FGF22 binding 43.3*.
COc1ccc(-c2csc(NC(=O)CS(=O)(=O)c3ccccc3)n2)cc1OC was read as Ecoli rRNA inh -48.0, PglD DTNB -0.9, Vif inh 7.3, Cneo AK release -1.0 and FGF22 binding 0.0.
COc1ccc(Br)cc1/C=C/C(=O)NCC(=O)O was read as Ecoli rRNA inh 11.6, Vif inh 2.4, FGF22 binding 43.5* and PGC1a acetyl inh -4.6.
For COc1ccc(CN(CC(O)COCc2ccccc2)S(=O)(=O)c2ccccc2Br)cc1OC (stereo not drawn) the results were Ecoli rRNA inh -20.8*, PglD DTNB 1.2, Vif inh 16.2, Cneo AK release 3.5 and FGF22 binding -0.3.
COc1ccc(N=C2SCC(c3ccc(C)cc3)=NN2CCO)cc1 was read as Ecoli rRNA inh -10.4, Vif inh -9.5, FGF22 binding 0.1 and PGC1a acetyl inh 78.3*.
`CCOC(=O)c1c(NC(=O)CC2SC(N)=NC2=O)sc(C)c1C` (stereo not drawn) gave Ecoli rRNA inh -0.8, Vif inh 3.7 and FGF22 binding 43.3*.
CC[N+](CC)(CCCCS(=O)(=O)[O-])CCNP1(=O)C=C(c2ccccc2)OC(c2ccccc2)=C1 was read as Ecoli rRNA inh 15.6, Vif inh -1.4 and FGF22 binding 43.8*.
Screening C[C@@H]1CCCCO[C@H](CN(C)C(=O)CCCN(C)C)[C@H](C)CN([C@@H](C)CO)C(=O)c2cc(NC(=O)c3ccncc3)ccc2O1 returned Ecoli rRNA inh -1.2, PglD DTNB 0.3, Cneo AK release -0.4, FGF22 binding 0.4 and PGC1a acetyl inh 9.1.
Screening COc1ccc(Cn2cc(C(=O)O)c(=O)c3ccccc32)cc1 returned Ecoli rRNA inh 14.6, Vif inh 2.2, FGF22 binding 43.2* and PGC1a acetyl inh -1.6.
Screening O=C(NC(=S)Nc1ccccc1N1CCCC1)c1cccs1 returned Ecoli rRNA inh 3.5, PglD DTNB -0.2, Vif inh -7.7, Cneo AK release 1.5, FGF22 binding -0.2 and PGC1a acetyl inh 50.8*.
Screening C[C@@H]1CN([C@H](C)CO)C(=O)c2cc(NC(=O)Nc3ccc4c(c3)OCO4)ccc2O[C@@H]1CN(C)S(=O)(=O)c1cccs1 returned Ecoli rRNA inh -3.2, PglD DTNB 4.1, Cneo AK release 3.9, FGF22 binding 0.6 and PGC1a acetyl inh 2.7.
OC[C@H]1[C@@H](c2ccc(-c3ccccc3F)cc2)[C@H]2CN(Cc3cccnc3)CCCCN21 was read as Ecoli rRNA inh 5.9, PglD DTNB 5.5, Cneo AK release 0.1, FGF22 binding 0.0 and PGC1a acetyl inh -6.8.
O=C(Nc1ccccc1F)Nc1ccccc1N1CCCCC1 was read as Ecoli rRNA inh -31.2*, PglD DTNB -0.5, Vif inh 5.6, Cneo AK release 7.6 and FGF22 binding 0.1.
Screening O=C(c1ccc(F)cc1)N1CC(=O)N2[C@H](C1)[C@@H](c1ccc(C#CC3CCCC3)cc1)[C@@H]2CO returned Ecoli rRNA inh 1.5 and PGC1a acetyl inh -9.1.
O=C(CN1C(=O)NC2(CCCc3ccccc32)C1=O)c1ccc(F)cc1 (stereo not drawn) was read as Ecoli rRNA inh -1.3, PglD DTNB -1.5, Vif inh 4.3, Cneo AK release 3.2, FGF22 binding 0.1 and PGC1a acetyl inh 8.5.
CCOc1cccc2sc(N(CCCN(C)C)C(=O)c3ccc(S(=O)(=O)N(C)Cc4ccccc4)cc3)nc12 was read as Ecoli rRNA inh -38.8*, PglD DTNB 2.0, Cneo AK release 38.9 and FGF22 binding 0.1.
Screening CNC[C@H]1Oc2cc(C#CCN(C)C)ccc2S(=O)(=O)N([C@@H](C)CO)C[C@@H]1C returned Ecoli rRNA inh 1.1, PglD DTNB 2.7, Cneo AK release 0.0, FGF22 binding 0.0 and PGC1a acetyl inh 7.9.
Screening O=C(O)c1ccc(N2C(=O)C3C4c5ccccc5C(Br)(c5ccccc54)C3C2=O)cc1 (stereo not drawn) returned Ecoli rRNA inh -35.6*, Vif inh -0.7, FGF22 binding 0.8 and PGC1a acetyl inh -6.5.
Screening Cc1ccc(S(=O)(=O)Nc2ccc3c(c2)C(=O)N([C@@H](C)CO)C[C@H](C)[C@H](CN(C)S(=O)(=O)c2ccc(Cl)cc2)OCCCC[C@@H](C)O3)cc1 returned Ecoli rRNA inh 0.8, PglD DTNB 4.8, Cneo AK release 103.1*, FGF22 binding -0.5 and PGC1a acetyl inh -3.2.
O=C1c2ccccc2C(=O)N1Cc1cnc(N2CCN(c3ccccc3)CC2)s1 was read as Ecoli rRNA inh -28.1*, Vif inh 4.0 and FGF22 binding 0.1.
COCC(=O)N1[C@H](CO)[C@H]2c3ccccc3N(C(=O)C3CC3)C[C@H]21 was read as Ecoli rRNA inh 0.5, PglD DTNB -4.1, Cneo AK release 1.1, FGF22 binding -0.1 and PGC1a acetyl inh 9.9.
Cc1ccc(CNC(=O)CNC(=S)N(Cc2ccccc2)Cc2ccccc2F)cc1 was read as Ecoli rRNA inh -29.5*, Vif inh -3.2, FGF22 binding -0.2 and PGC1a acetyl inh 1.4.
COc1ccccc1N(Cc1cc(=O)[nH]c2ccccc12)C(=O)c1cccc([N+](=O)[O-])c1 was read as Ecoli rRNA inh -2.6, PglD DTNB -0.8, Vif inh -4.3, Cneo AK release 0.9, FGF22 binding 43.3* and PGC1a acetyl inh -0.6.
`COc1ccc(C(=O)Nc2ccc(N3CCN(C)CC3)cc2)cc1[N+](=O)[O-]` gave Ecoli rRNA inh 13.8, Vif inh 3.6 and FGF22 binding 0.0.
